Experimental data taken from PubChem BioAssay.
A number with no mark means an inactive call. Inconclusive results are not listed. Calls of active or inactive are those of the source.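 How the source made its calls, unless noted: active means growth inhibition above 25% in both replicates, a cutoff set 3 SD above the mean; inconclusive means above 25% in only one replicate; inactive means the rest.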

Assays:
[1] = S. cerevisiae growth inhibition in permissive medium (OD615), pilot counter-assay for S. cerevisiae lifespan shortening project, permissive growth control (AID 705); settings: OD615, 24 h, at 10 µM, hits give high values
Method in brief: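 System: S. cerevisiae with engineered DeaD lifespan system / Measured by: absorbance (optical density) at 615 nm / Read-out: reduction in yeast growth (OD615) / Times: 4 h cell pre-growth, 24 h exposure at 30 °C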

[2] = S. cerevisiae growth inhibition in restrictive medium, OD615, pilot screen, restrictive growth control, yeast lifespan reduction project (AID 706;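 active means growth inhibition above a set limit, 3 SD over mean compound inhibition, in both replicates, cut at about 43% in these data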;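 further: modified DeaD lifespan yeast strain shifted to restrictive glucose medium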); settings: OD615, 48 h, at 10 µM, hits give high values
Method in brief: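 System: Engineered S. cerevisiae DeaD strain | Buffer or medium: Glucose-based CSMM-D restrictive medium | Schedule: 4 h pre-incubation, 48 h exposure at 30 °C | Technique: Optical density at 615 nm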

[3] = doxorubicin toxicity protection in MRP-1 cells – H69AR cells, CellTiter-Glo, duplicate, MRP-1 activator project, pilot screen (AID 807;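 active means viability increase at or above a cutoff of the median across tested compounds plus 3 SD, cut at about 8.5% in these data, passing the limit was not always enough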;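 further: compound pretreatment 18-22 h then 72 h combined with doxorubicin; 0% = doxorubicin alone and 100% = vehicle without doxorubicin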); settings: H69AR viability with doxorubicin, CellTiter-Glo luminescence; at 10 µM; hits give high values
[4] = viability of HCT116 without oncogenic beta-catenin – human colon tumor cells, pilot screen (AID 823;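 active means cell viability at or below a set limit in both duplicate runs, the limit being the all-compound median minus 4 SD, cut at about 23% in these data, passing the limit was not always enough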;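 further: 0% = wells killed by 20 µM Hyamine and 100% = untreated DMSO cell wells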); settings: HCT116 beta-catenin knockout viability, CellTiter-Glo, 60 h; at 10 µM; hits give low values
[5] = viability of PTEN-null HCT116 cells – cell-based, HCT116 clonal line, CellTiter-Glo, pilot screen (AID 824;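 active means viability at or below 27.92% in each of two runs, the all-compound median minus 4 SD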;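 further: 0% = 20 µM Hyamine control and 100% = vehicle cell control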); settings: HCT116 PTEN-deleted viability, 60 h, at 10 µM, hits give low values
[6] = RAM pathway blockade in budding yeast – dse1pr::URA3 reporter, 5-FOA selection, pilot screen (AID 869;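 active means inhibition over a set limit, the all-compound mean plus 3 SD, in both replicate runs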;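 further: 0% = DMSO wells with no growth and 100% = 10 µM 1-NA-PP1 with full growth; RAM network block rescues cells from 5-FOA so hits raise OD615 growth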); settings: S. cerevisiae dse1pr::URA3 5-FOA growth, OD615, 2 d; at 10 µM; hits give high values; strain carries analog-sensitive mutant Cbk1 kinase
[7] = RAM signaling pathway blockade in yeast – S. cerevisiae, Pdr1DBD-CYC8 efflux-inhibited sensitized strain, primary screen (AID 1298;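 active means RAM network inhibition above 8.4% in each of two replicates, 3 SD over the compound average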;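 further: 0% = DMSO untreated cells without growth and 100% = 10 µM 1-NA-PP1 full growth; higher means more yeast growth rescued from 5-FOA killing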); settings: S. cerevisiae cbk1-as DSE1-URA3 strain, 5-FOA growth OD615, 2 d; at 50 µM; hits give high values

SMILES	growth inhibition [1]	growth inhibition [2]	viability increase [3]	viability [4]	viability [5]	inhibition [6]	RAM network inhibition [7]
COc1ccccc1N(CC(=O)Nc1ccccc1C)S(C)(=O)=O	-5.63%	-10.8%	-3.72%	94.7%	95.7%	1.12%	1.62%
Oc1cccc(/C=N/c2c(-c3ccco3)nc3ccccn23)c1	-9.82%	-4.22%	-3.47%	87.7%	93.7%	2%	5.22%
Cc1cc2cc(CNC(=O)c3ccc(S(=O)(=O)N4CCCCC4)cc3)ccc2n1C	14.5%	11.4%	-0.91%	97.4%	94.2%	1.04%	3.71%
O=C1CC(c2nc3ccccc3[nH]2)CN1c1cccc(C(F)(F)F)c1 (centres undefined)	-1.92%	4.75%	6.49%	86%	76.5%	1.1%	-2.12%
COc1ccc(C2C(C(=O)NCCN(C)C)c3ccccc3C(=O)N2C)cc1OC (centres undefined)	-7.69%	-1.69%	-0.77%	100%	97.9%	-0.2%	1.92%
O=C(Cn1nnc(-c2ccccc2F)n1)Nc1cccc2ncccc12	1.42%	-14.2%	-2.32%	103%	98%	1.36%	2.23%
O=C(NCCN1CCCCC1)c1ccc2c(c1)OCCO2	-9.66%	-10.3%	-1.4%	102%	99%	1.86%	2.64%
c1cncc(-c2nc3ccccn3c2Nc2ccc3c(c2)OCCO3)c1	-1.86%	9.11%	-2.32%	99.6%	94.4%	1.04%	4.54%
COC(=O)C1CCN(C(c2cc(OC)c(OC)c(OC)c2)c2sc3nc(C)nn3c2O)CC1 (centres undefined)	-10.8%	-17.2%	-1.81%	102%	93%	2.08%	3.91%
Cc1ccc(-c2nnc3n2N=C(c2ccc(Br)cc2)CS3)cc1	1.27%	15.8%	-2.58%	102%	90.5%	2.41%	4.62%
COc1ccc(C(=O)O)cc1Nc1cc(C)nc2ncnn12	1.95%	-2.37%	-1.14%	103%	93%	0.015%	0.94%
COc1ccc(S(=O)(=O)Cc2ccc(C(=O)NCc3cccs3)o2)cc1	-2.92%	-21.2%	-4.71%	94.7%	87.1%	1.21%	3.04%
O=C(O)c1ccccc1C(=O)NCC(O)COCC1CC=CCC1 (centres undefined)	-14.5%	-16.2%	-1.89%	101%	100%	1.33%	3.55%
Cc1ccccc1NC(=O)c1ocnc1C	-1.01%	-8.43%	-1.48%	101%	92.3%	0.18%	4.25%
COc1ccc2c(c1)CCc1c(C(=O)NCc3ccc(F)cc3)noc1-2	-8.49%	-0.25%	1.03%	100%	103%	1.86%	4.87%
CC(C)NC(=O)C1(O)c2ccccc2NC(=O)N1c1ccc(Cl)c(Cl)c1 (centres undefined)	-5.92%	-12.9%	-2.69%	89.6%	93.9%	0.375%	2.53%
Cn1c(Cn2c(=O)sc3ccccc32)nnc1SCc1cccnc1	-3.75%	2.86%	-1.44%	96.6%	97.1%	1.83%	5.33%
COc1ccc(-c2cc(C(F)(F)F)n3nc(C(=O)N4CCCC4)cc3n2)cc1	-5.39%	-2.34%	-3.39%	93.9%	84.7%	1.71%	7.1%
CC1(C)Oc2ccc3ccc(=O)oc3c2/C(=C/Nc2ccccn2)C1=O	-22.4%	-16%	-1.39%	95%	93.3%	4.12%	6.38%
Cc1cccc(NCc2nc(-c3ccccc3)no2)c1	-2.16%	9.07%	2.88%	107%	106%	2.41%	3.44%
COc1ccc(OC)c(C2C(C(=O)Nc3ccccc3OC)=C(C)Nc3nc(CCCO)nn32)c1 (centres undefined)	4.07%	-1.39%	-2.08%	98.9%	96.8%	3.86%	4.26%
COc1cccc(C(=O)Nc2ccc3nc(N4CCN(c5ncccn5)CC4)cc(C)c3c2)c1OC	12%	-8.24%	-5.36%	9.73% (active)	12.8% (active)	0.73%	4.05%
O=C(Cn1cc2c(n1)CCCC2)N1CCCC1	-1.5%	1.53%	0.07%	95.5%	96.6%	1.14%	4.6%
COC(=O)c1ccc(OCC(O)CN(CC(C)C)CC(C)C)cc1 (centres undefined)	-3.55%	-4.33%	-1.4%	76.1%	86.4%	1.47%	2.82%

SMILES	growth inhibition [1]	growth inhibition [2]	viability increase [3]	viability [4]	viability [5]	inhibition [6]	RAM network inhibition [7]
O=C(CSc1nc2ccccc2c(=O)n1-c1ccccc1)N1CCN(CCO)CC1	-8.67%	-3.58%	-2.9%	99.5%	98.6%	0.595%	1.04%
CCC(=O)Nc1nc2ccccc2n1CCN1CCOCC1	-9.48%	-0.375%	-2.15%	98.6%	99.3%	-0.285%	5.41%
CN1CCN(C(=O)c2cn(C)c3ccc(S(=O)(=O)N(C)C4CCCCC4)cc3c2=O)CC1	-7.8%	-13.2%	-2.39%	102%	101%	0%	-0.26%
CSc1cccc(NS(=O)(=O)c2cccc3nsnc23)c1	-5.26%	-8.19%	-0.51%	88.6%	93.3%	0.885%	2.44%
Cn1c(C(=O)NCCCN2CCOCC2)cc2c(=O)n(C)c3ccccc3c21	0.23%	-0.345%	-4.09%	100%	91.5%	1.67%	-0.72%
CCOC(=O)c1[nH]c(C)c(C(=O)NC(C)CC)c1C (centres undefined)	2.05%	-0.41%	1.35%	103%	99.7%	1.21%	0.93%
COc1cccc(C2CC(=O)NC(SC)=C2C#N)c1 (centres undefined)	-1.85%	-4.75%	-2.47%	98.7%	95.7%	-0.015%	2.87%
CSCCC(/C(O)=C(\C#N)c1nc2ccccc2[nH]1)N1C(=O)c2ccccc2C1=O (centres undefined)	-14.1%	-11.8%	0%	89.8%	90.8%	2.82%	7.67%
COc1ccccc1C(=O)Nc1nnc(-c2ccc(Cl)cc2)o1	-2.96%	1.53%	-1.3%	103%	98.1%	0.395%	-0.25%
O=C(O)c1c(F)c(F)c(F)c(F)c1-c1ccc(Cl)cc1	-20%	-19.6%	-1.76%	98.9%	98.9%	-0.105%	5.79%
O=C(OCC(=O)c1cccs1)c1ccc(NC(=O)c2ccco2)cc1	-6.02%	-19.9%	-3.62%	96.9%	76.1%	0.87%	0.26%
Cc1occc1C(=O)Nc1nnc(-c2ccncc2)s1	4.81%	5.91%	-0.28%	100%	104%	0.705%	-1.3%
CC(C)C(=O)Nc1c(C(=O)c2ccc(F)cc2)oc2ccccc12	-8.13%	-2.55%	0.04%	105%	91.2%	1.55%	1.81%
Cc1c(N=Cc2ccco2)c(=O)n(-c2ccccc2)n1C	-11.1%	-8.96%	-1.15%	93.8%	96.7%	1.39%	0.89%
COc1ccc(Cn2nnc3c(=O)[nH]c(C(=O)NCCc4ccc(F)cc4)nc32)cc1OC	-3.32%	-2.82%	-0.55%	114%	100%	2.69%	0.97%
CCCCCn1c(SCC(=O)OC)nc2c1c(=O)[nH]c(=O)n2C	-16.6%	-10.6%	-0.86%	103%	102%	1.29%	0.79%
CCOC(=O)CSc1ccc2nnc(-c3ccccc3)n2n1	-8.02%	-9.2%	-0.81%	108%	93.5%	1.15%	0.11%
Nc1nc(NC(=O)c2cccc(S(=O)(=O)N3CCCCCC3)c2)nc(-c2ccccc2)n1	-1.66%	6.65%	-4.04%	74.8%	74.4%	3.56%	4.53%
COC(=O)C1=C(C)N(c2cc(Cl)cc(Cl)c2)C(=O)C1	-2.8%	-18.3%	-6.24%	28.2%	45.7%	0.14%	2.04%
O=C(C1CCN(S(=O)(=O)c2ccc(F)cc2)CC1)N1CCOCC1	-6.2%	-6.82%	0.84%	103%	103%	2.23%	1.75%
C=CCSc1nnc(CSc2nc3sc4c(c3c(=O)[nH]2)CCCC4)n1-c1ccccc1	9.19%	37.7%	0.54%	93.2%	91.2%	1.42%	11%
O=C(C1CCN(S(=O)(=O)c2cccc3cccnc23)CC1)N1CCN(c2ccc(Cl)cc2)CC1	-3.56%	0.215%	-1.23%	31.1%	38.6%	1.4%	4.56%
c1ccc2c(c1)nc(NCC1CCCO1)c1nnnn12 (centres undefined)	-4.03%	4.6%	-3.64%	101%	97.6%	1.34%	2.87%
